{
  "source": "ChEMBL document CHEMBL1122278",
  "about": "“Gastric antisecretory 9H-xanthen-9-amines” (1983)",
  "key": {"[1]": {"test_system": "Rattus norvegicus", "assay": "Antisecretory activity in PLR after pre-incubation in neutralized juice for 60 min at 15 mg/kg dose, measured as acid titreated", "format": "functional", "outline": "(§1)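 Male Carworth Farms rats (270–360 g), fasted 18 h with water, pylorus ligated under ether. Compound in PEG 200 (80 mg/mL) added to gastric juice from separate 4-h ligated rats (stored frozen) at 7.5 mg/mL, juice neutralized with 1.0 N NaOH before or after addition, or left untreated (pH 1.0). Given intraduodenally right after ligation. Juice collected 2 h later; volume, titre (NaOH to pH 7.4), output = volume × titre.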"}, "[2]": {"test_system": "Rattus norvegicus", "assay": "Gastric antisecretory activity in pylorus ligated rat at a concentration of 50 mg/kg perorally, expressed as % decrease in mean titratable acid output of gastric juice in treated vs. control groups.", "format": "functional", "details": "route oral", "outline": "(§2)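 Male Carworth Farms rats (270–360 g), fasted 18 h with water; compound in PEG 200 by gavage 1 h before pylorus ligation under ether. Killed 2 h after ligation; juice centrifuged, volume and pH measured, supernatant titrated with NaOH to pH 7.4, output = volume × titre. Mean of six to seven animals against controls.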"}, "[3]": {"test_system": "Rattus norvegicus", "assay": "Effect of intraduodenal administration of compound on acid secretion inhibition in the PLR; Value ranges from 1.4-7.8", "format": "functional"}, "[4]": {"test_system": "Rattus norvegicus", "assay": "Antisecretory activity in PLR after pre-incubation in gastric juice at pH 1.0 for 30 min at 15 mg/kg dose, measured as volume"}, "[5]": {"test_system": "Canis familiaris", "assay": "Effect on pentagastrin-induced acid secretion in gastric fistula dogs, at 1 mg/kg, iv for 2 h", "format": "functional, Canis lupus familiaris, Stomach", "outline": "(§3)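 Four chronic gastric fistula dogs (11.2–16.2 kg), fasted 24 h, saline infused via saphenous vein, then pentagastrin 8 (μg/kg)/h for maximal stimulation. After 1 h acid plateau, compound given 1 mg/kg iv in PEG 200. Juice collected at 15-min intervals and centrifuged; titratable acid output from volume × titre, as mean ± SE, equivalents per hour.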"}, "[6]": {"test_system": "Rattus norvegicus", "assay": "Effect of peroral administration of compound on acid secretion inhibition in the PLR; NS means no significant dose response.", "format": "functional, organism-based", "outline": "(§4)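 Rats (male Carworth Farms, 270–360 g) fasted 18 h; compound in PEG 200 by gavage 1 h before pylorus ligation under ether, six per group. Gastric contents collected 2 h post-ligation; pH, volume, titre (NaOH to pH 7.4) measured, output = volume × titre.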"}, "[7]": {"test_system": "Rattus norvegicus", "assay": "Effect of intravenous administration of compound on acid secretion inhibition in the PLR; Value ranges from 0.9-5.3", "format": "functional", "outline": "(§5)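 Male Carworth Farms rats (270–360 g), fasted 18 h, pylorus ligated under ether; compound in PEG 200 given intravenously at ligation, six rats per group. Gastric contents taken 2 h after ligation, centrifuged, titrated with NaOH to pH 7.4; output = volume × titre.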"}, "[8]": {"test_system": "Rattus norvegicus", "assay": "Antisecretory activity in PLR after pre-incubation in neutralized juice for 60 min at 15 mg/kg dose, measured as acid output", "format": "functional", "outline": "as §1"}, "[9]": {"test_system": "Rattus norvegicus", "assay": "Antisecretory activity in PLR after pre-incubation in gastric juice at pH 1.0 for 30 min at 15 mg/kg dose, measured as acid titreated", "format": "functional", "outline": "as §1"}, "[10]": {"test_system": "Canis familiaris", "assay": "Effect on pentagastrin-induced acid secretion in gastric fistula dogs, at 1 mg/kg, iv for 1 h", "format": "functional, Canis lupus familiaris, Stomach", "outline": "as §3"}, "[11]": {"test_system": "Rattus norvegicus", "assay": "Effect of peroral administration of compound on acid secretion inhibition in the PLR; Value ranges from 4.7-14.9", "format": "functional", "outline": "as §4"}, "[12]": {"test_system": "Rattus norvegicus", "assay": "Antisecretory activity in PLR after preincubation in gastric juice at pH 1.0 for 2 min at 15 mg/kg dose, measured as acid titreated", "format": "functional", "outline": "as §1"}, "[13]": {"test_system": "Rattus norvegicus", "assay": "Effect of intravenous administration of compound on acid secretion inhibition in the PLR; Value ranges from 0.3-2.7", "format": "functional", "outline": "as §5"}, "[14]": {"test_system": "Rattus norvegicus", "assay": "Antisecretory activity in PLR after preincubation in gastric juice at pH 1.0 for 60 min at 15 mg/kg dose, measured as volume", "format": "functional", "outline": "as §1"}, "[15]": {"test_system": "Canis familiaris", "assay": "Effect on pentagastrin-induced acid secretion in gastric fistula dogs, at 1 mg/kg, iv for 3 h", "format": "functional, Canis lupus familiaris, Stomach", "outline": "as §3"}, "[16]": {"test_system": "Rattus norvegicus", "assay": "Effect of intraduodenal administration of compound on acid secretion inhibition in the PLR; Value ranges from 0.8-4.8", "format": "functional"}, "[17]": {"test_system": "Rattus norvegicus", "assay": "Antisecretory activity in PLR after pre-incubation in gastric juice at pH 1.0 for 60 min at 15 mg/kg dose, measured as acid titreated", "format": "functional", "outline": "as §1"}, "[18]": {"test_system": "Rattus norvegicus", "assay": "Antisecretory activity in PLR after pre-incubation in gastric juice at pH 1.0 for 60 min at 15 mg/kg dose, measured as acid output", "format": "functional", "outline": "as §1"}, "[19]": {"test_system": "Rattus norvegicus", "assay": "Antisecretory activity in PLR after pre-incubation in gastric juice at pH 1.0 for 2 min at 15 mg/kg dose, measured as volume", "format": "functional", "outline": "as §1"}, "[20]": {"test_system": "Rattus norvegicus", "assay": "Antisecretory activity in PLR after pre-incubation in gastric juice at pH 1.0 for 30 min at 15 mg/kg dose, measured as acid output", "format": "functional", "outline": "as §1"}, "[21]": {"test_system": "Rattus norvegicus", "assay": "Gastric antisecretory activity in pylorus-ligated rat at a concentration of 50 mg/kg perorally, expressed as increase in mean pH.", "format": "functional", "details": "route oral", "outline": "as §2"}, "[22]": {"test_system": "Rattus norvegicus", "assay": "Antisecretory activity in PLR after pre-incubation in gastric juice at pH 1.0 for 2 min at 15 mg/kg dose, measured as acid output", "format": "functional", "outline": "as §1"}, "[23]": {"test_system": "Rattus norvegicus", "assay": "Antisecretory activity in PLR after pre-incubation in neutralized juice for 60 min at 15 mg/kg dose, measured as volume", "format": "functional", "outline": "as §1"}},
  "data": [
    {"compound": "CCN1CCCC(NC2c3ccccc3Oc3ccccc32)C1", "note": "(stereo unspecified)", "values": [
      {"measurement": "Acid titer", "setting": "[1]", "value": 26, "unit": "m equiv l-1"},
      {"measurement": "Delta TAO", "setting": "[2]", "value": 98},
      {"measurement": "ED50", "setting": "[3]", "value": 3.8, "unit": "mg/kg"},
      {"measurement": "Volume", "setting": "[4]", "value": 6, "unit": "mL"},
      {"measurement": "Acid output", "setting": "[5]", "value": 2.46, "unit": "u equiv hr-1"},
      {"measurement": "Change", "setting": "[5]", "value": -80, "unit": "%"},
      {"measurement": "ED50", "setting": "[6]", "value": "Not significant"},
      {"measurement": "ED50", "setting": "[7]", "value": 2.3, "unit": "mg/kg"},
      {"measurement": "Acid output", "setting": "[8]", "value": 70, "unit": "u equiv 2hr-1"},
      {"measurement": "Acid titer", "setting": "[9]", "value": 62, "unit": "m equiv l-1"},
      {"measurement": "Acid output", "setting": "[10]", "value": 3.37, "unit": "u equiv hr-1"},
      {"measurement": "Change", "setting": "[10]", "value": -72, "unit": "%"},
      {"measurement": "ED50", "setting": "[11]", "value": 8.9, "unit": "mg/kg"},
      {"measurement": "Acid titer", "setting": "[12]", "value": 43, "unit": "m equiv l-1"},
      {"measurement": "ED50", "setting": "[13]", "value": 1.2, "unit": "mg/kg"},
      {"measurement": "Volume", "setting": "[14]", "value": 5.6, "unit": "mL"},
      {"measurement": "Acid output", "setting": "[15]", "value": 4.6, "unit": "u equiv hr-1"},
      {"measurement": "Change", "setting": "[15]", "value": -62, "unit": "%"},
      {"measurement": "ED50", "setting": "[16]", "value": 2.3, "unit": "mg/kg"},
      {"measurement": "Acid titer", "setting": "[17]", "value": 59, "unit": "m equiv l-1"},
      {"measurement": "Acid output", "setting": "[18]", "value": 324, "unit": "u equiv 2hr-1"},
      {"measurement": "Volume", "setting": "[19]", "value": 4.6, "unit": "mL"},
      {"measurement": "Acid output", "setting": "[20]", "value": 367, "unit": "u equiv 2hr-1"},
      {"measurement": "Delta pH", "setting": "[21]", "value": 5.6},
      {"measurement": "Acid output", "setting": "[22]", "value": 191, "unit": "u equiv 2hr-1"},
      {"measurement": "Volume", "setting": "[23]", "value": 2.5, "unit": "mL"}
    ]}
  ]
}
